Assay type in all cases: functional, cell-based
A short description of experiment [1]: Cytotoxicity against human Bel7404 cells after 48 hrs by MTT assay. Particulars: BEL-7404, 48 h. A digest of the protocol: (§1)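 Cells from the six lines were plated and left to adhere for 24 h. They were then exposed to compounds at 100 to 0.01 µM for 48 h. After that the medium was replaced with complete medium and viability was read by MTT. IC50 came from the concentration series, and each experiment was done three times.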
(In general: Formazan colour is commonly taken as a measure of viable cells.)

For a further experiment, the system named is HCT-116. In words: Cytotoxicity against human HCT116 cells after 48 hrs by MTT assay. The conditions noted are these: HCT-116, 48 h. In a few lines:
as §1

In another experiment the test system is HeLa. In words: Cytotoxicity against human HeLa cells after 48 hrs by MTT assay. A digest of the protocol: as §1
Another experiment relates to SK-OV-3. Description: Cytotoxicity against human SKOV3 cells after 48 hrs by MTT assay. The conditions noted are these: SK-OV-3, 48 h. In a few lines: as §1
A further experiment concerns HepG2. In words: Cytotoxicity against human HepG2 cells after 48 hrs by MTT assay. The conditions noted are these: HepG2, 48 h. In a few lines: as §1
The test system of another experiment is NCI-H460. Description: Cytotoxicity against human NCI-H460 cells after 48 hrs by MTT assay. Particulars: NCI-H460, 48 h. In a few lines: as §1

By IC50 is commonly meant the concentration that gives 50% inhibition. A higher IC50 goes with weaker potency in that assay.

Regarding `CC(C)c1ccc2c(c1)CC[C@H]1[C@](C)(C(=O)N[C@H](Cc3ccccc3)C(=O)Nc3cccc([N+](=O)[O-])c3)CCC[C@]21C`, the half-maximal inhibitory concentration (IC50) in experiment [1] came to 27.1 µM; with HCT-116, 27.4 µM; in the experiment with HeLa, 12.8 µM; in the experiment with SK-OV-3, 20.1 µM; in the experiment with HepG2, 25.3 µM; with NCI-H460, 32.8 µM.
Consider `CC(C)c1ccc2c(c1)CC[C@H]1[C@](C)(C(=O)N[C@H](Cc3ccccc3)C(=O)Nc3ccc(Cl)cc3)CCC[C@]21C`, for which the half-inhibitory concentration (IC50) in experiment [1] is 33.6 µM; in the experiment with HCT-116 it was 37.8 µM; in the experiment with HeLa, 12.2 µM; with SK-OV-3, 26.3 µM; with HepG2, 26.3 µM; with NCI-H460, 15.8 µM.
`CC(C)c1ccc2c(c1)CC[C@H]1[C@](C)(C(=O)N[C@H](Cc3ccccc3)C(=O)Nc3ccc(Cl)c(Cl)c3)CCC[C@]21C`: the IC50 in experiment [1] amounted to 44.7 µM; in the experiment on HCT-116, 40.9 µM; in the experiment with HeLa, 28.8 µM; in the experiment with SK-OV-3, 33.1 µM; in the experiment on HepG2, 20.4 µM; with NCI-H460, 27 µM.
In the case of `Cc1ccc(NC(=O)[C@@H](Cc2ccccc2)NC(=O)[C@]2(C)CCC[C@]3(C)c4ccc(C(C)C)cc4CC[C@@H]23)cc1C`, the IC50 in experiment [1] turned out to be 48.2 µM; in the experiment on HCT-116, 32.1 µM; in the experiment on HeLa it was 14.3 µM; in the experiment on SK-OV-3 it was 51.8 µM; in the experiment with HepG2 it was 42.8 µM; in the experiment with NCI-H460 it was 37 µM.
On to `CC(C)c1ccc2c(c1)CC[C@H]1[C@](C)(C(=O)N[C@H](Cc3ccccc3)C(=O)Nc3cccc(F)c3)CCC[C@]21C`, for which the IC50 is 27.4 µM in experiment [1]; 34.8 µM in the experiment with HCT-116; 13.9 µM with HeLa; 33.9 µM with SK-OV-3; 23.9 µM in the experiment with HepG2; 26.1 µM in the experiment with NCI-H460.
Consider `CC(C)c1ccc2c(c1)CC[C@H]1[C@](C)(C(=O)N[C@H](Cc3ccccc3)C(=O)Nc3cc(Cl)ccc3Cl)CCC[C@]21C`, for which the IC50 worked out at 31 µM in experiment [1]; 24.1 µM in the experiment on HCT-116; 14.9 µM in the experiment on HeLa; 21.6 µM in the experiment with SK-OV-3; 23.4 µM with HepG2; 15.8 µM with NCI-H460.
With `CC(C)c1ccc2c(c1)CC[C@H]1[C@](C)(C(=O)N[C@H](Cc3ccccc3)C(=O)Nc3ccccc3)CCC[C@]21C`, the IC50 in experiment [1] is 16.7 µM; in the experiment with HCT-116 it was 30.3 µM; in the experiment on HeLa, 18.9 µM; with SK-OV-3 it was 27.4 µM; in the experiment with HepG2, 27.7 µM; with NCI-H460 it was 28.2 µM.
With `CC(C)c1ccc2c(c1)CC[C@H]1[C@](C)(C(=O)N[C@H](Cc3ccccc3)C(=O)Nc3ccc(F)cc3)CCC[C@]21C`, the half-maximal inhibitory concentration (IC50) was 21 µM in experiment [1]; 27.4 µM in the experiment with HCT-116; 10.8 µM with HeLa; 20.1 µM in the experiment with SK-OV-3; 27.1 µM with HepG2; 22.8 µM in the experiment with NCI-H460.
With `CC(C)c1ccc2c(c1)CC[C@H]1[C@](C)(C(=O)N[C@H](Cc3ccccc3)C(=O)Nc3ccc(F)c(Cl)c3)CCC[C@]21C`, the half-maximal inhibitory concentration (IC50) was found to be 26.1 µM in experiment [1]; 39.3 µM in the experiment on HCT-116; 11.1 µM with HeLa; 30.5 µM in the experiment with SK-OV-3; 32.9 µM in the experiment with HepG2; 26.8 µM with NCI-H460.
In the case of `CC(C)c1ccc2c(c1)CC[C@H]1[C@](C)(C(=O)N[C@H](Cc3ccccc3)C(=O)Nc3ccc(Br)cc3)CCC[C@]21C`, the concentration for half-maximal inhibition (IC50) in experiment [1] stood at 16.9 µM; in the experiment on HCT-116 it was 35.3 µM; in the experiment on HeLa, 15.2 µM; with SK-OV-3 it was 28.7 µM; with HepG2 it was 34.6 µM; with NCI-H460 it was 28.7 µM.
On to `O=c1[nH]cc(F)c(=O)[nH]1` [FLUOROURACIL], for which the IC50 was determined as 26.8 µM in experiment [1]; 24.4 µM in the experiment with HCT-116; 80.5 µM with HeLa; 27 µM in the experiment with HepG2; 36 µM in the experiment with NCI-H460.

These data come from ChEMBL document CHEMBL3124769, “Synthesis and antitumor activities of novel dipeptide derivatives derived from dehydroabietic acid” (Bioorg Med Chem Lett, 2014).
